Screens deposited in PubChem BioAssay by The Scripps Research Institute Molecular Screening Center.
Rows were chosen to be rich in hits. Some 1.6% of all compounds tested hit in one or more screens of this group.
LEDGF integ inh: blocks HIV-1 LEDGF/p75-dependent DNA integration | TR-FRET IN-LEDGF/p75 DNA integration, Eu/Cy5 | inhibition, % at 3.7 µM | actives 0.64% (n = 370,000) | AID 743269;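 active means inhibition above the screen-wide mean plus 3 SD, cut at about 13% in these data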;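 further: signal is the Cy5 over europium emission ratio at 671 and 618 nm; 0% = plate median of compound wells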
MBD2 inh: inhibitors of human MBD2 binding to methylated oligonucleotide | Q9UBB5 | TR-FRET | inhibition, % at 4.4 µM | actives 0.31% (n = 370,000) | AID 686964; in the data active means inhibition above about 13%
UHRF1 MBD2 ctr: UHRF1 methyl-DNA binding inhibition. Q96T88. UHRF1 binding to methylated oligo, TR-FRET. inhibition, % at 4.4 µM. actives 0.75% (n = 370,000). AID 687016; in the data active means inhibition above about 21%;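 further: UHRF1 SRA domain binding a hemimethylated CpG hairpin DNA probe; 0% = median of test compound wells and 100% = reference inhibitor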
TDP2 inh: blocks human TDP2 phosphodiesterase activity; O95551; recombinant TDP2, T5PNP hydrolysis, p-nitrophenol absorbance 415 nm; inhibition, % at 12.8 µM; actives 0.34% (n = 370,000); AID 720702;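 active means inhibition above the mean of all tested compounds plus 3 SD, set per campaign, cut at about 25% in these data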;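 further: 0% = DMSO with enzyme and 100% = buffer with substrate but no TDP2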
Target sequence (O95551 whole entry, looked up): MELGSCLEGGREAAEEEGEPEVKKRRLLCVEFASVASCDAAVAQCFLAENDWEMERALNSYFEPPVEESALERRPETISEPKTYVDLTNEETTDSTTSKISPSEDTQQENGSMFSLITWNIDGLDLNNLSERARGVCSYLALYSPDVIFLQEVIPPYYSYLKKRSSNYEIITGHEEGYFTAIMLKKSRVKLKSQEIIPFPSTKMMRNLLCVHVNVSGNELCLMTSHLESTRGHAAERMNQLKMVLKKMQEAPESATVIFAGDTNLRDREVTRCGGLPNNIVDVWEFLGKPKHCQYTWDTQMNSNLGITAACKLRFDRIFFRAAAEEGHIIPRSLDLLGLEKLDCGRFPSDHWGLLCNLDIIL
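System: recombinant human TDP2 / Amount: 120 nM TDP2 per well / Also added: 5 mM T5PNP chromogenic substrate / Doses: 12.8 µM single point, 1% DMSO / Incubation: 2 h at 37 °C / Detection: p-Nitrophenol epi absorbance / Evaluation: % inhibition relative to enzyme-containing and enzyme-free wells / Repeats: singlicate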
TDP2 inh conf: human TDP2 inhibition, confirmation. shares compounds with TDP2 inh. recombinant human TDP2, absorbance read-out. inhibition, % at 12.8 µM. actives 22% (n = 1,100); in the data active means inhibition above about 25%;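 further: 0% = vehicle with enzyme and 100% = no enzyme buffer only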
* marks the source's active call; other numbers are inactive results; . = no result given.

SMILES | LEDGF integ inh | MBD2 inh | UHRF1 MBD2 ctr | TDP2 inh | TDP2 inh conf
Cc1ccc(NC(=O)COC(=O)c2ccc([N+](=O)[O-])s2)c(C)c1 | -0.8 | 4.0 | -0.9 | 10.4 | .
COc1cc(/C=C2\C(=O)N(c3ccccc3)N=C2C)ccc1Oc1ccc([N+](=O)[O-])cc1[N+](=O)[O-] | 5.7 | 0.3 | 18.2 | 64.7* | 16.0
CCCC(=O)NC1=C(Cl)C(=O)c2ccccc2C1=O | 3.8 | -14.3 | -9.3 | 26.4* | 52.5*
COc1ccc(CN2CCCC(C(=O)N3CCCC3)C2)c(OC)c1 (stereo not drawn) | 2.3 | -1.4 | -1.5 | 30.5* | 6.0
CCCCn1nnnc1C1(C)CCC(=O)N1c1ccc(N2CCOCC2)cc1 (stereo not drawn) | -2.4 | -1.0 | 0.1 | -9.3 | .
COC(=O)CCC(=O)OC1(C)C(=O)C=C2C=C(C3CC3)N(C3CCCCC3)C=C2C1=O (stereo not drawn) | 4.0 | -2.0 | 3.6 | 28.9* | 2.6
O=c1[nH]c2c(s1)C(c1ccco1)C1C3CCC(C3)C1S2 (stereo not drawn) | 7.3 | 5.2 | 3.0 | 33.5* | 7.5
COc1cccc(NC(=O)Nc2nc3ncccn3c2-c2ccc(C(F)(F)F)cc2)c1 | 4.8 | -2.7 | -0.3 | 4.5 | .
COC(=O)[C@]12C[C@H](CC(=O)N3CCC(c4ccccc4)CC3)C(=O)N(Cc3cccc4ccccc34)C1=C[C@H](C1CCCC1)O[C@@H]2C | -1.6 | 7.6 | 2.7 | 0.2 | .
O=C(c1cccs1)n1ccc2ccc(-c3ccc4ccn(C(=O)c5cccs5)c4c3)cc21 | -1.2 | -0.7 | -0.9 | 2.5 | .
COc1ccc(NC2=C(NCCO)C(=O)c3ccccc3C2=O)cc1 | 7.1 | -4.1 | 10.6 | 35.6* | 34.1*
CC(C)[C@H]1/C(=C/C2CC2)N2C(=O)C[C@@H](c3ccccc3)N=C2N1Cc1ccc2c(c1)OCO2 | -2.5 | -0.7 | -1.4 | 1.9 | .
CN(CC(=O)Nc1ccccc1Cl)C(=O)COC(=O)c1ccc([N+](=O)[O-])s1 | 10.0 | -1.7 | -2.1 | 29.6* | 18.9
CCC[C@H]1[C@@H](NC(=O)c2ccc(OC)cc2)CC[C@@]23CCCN2C(=O)CCC[C@@H]13 | 1.3 | -1.9 | -1.3 | -0.7 | .
CC(=O)N1c2ccc(S(=O)(=O)NCC3CCC(C(=O)N4CCC(C)CC4)CC3)cc2CC1C (stereo not drawn) | 2.9 | 1.9 | -1.2 | 27.6* | -1.6
CC1=NN(C(N)=S)C(=O)C1N=Nc1ccc(C)cc1C (stereo not drawn) | -0.9 | -14.6 | -28.2 | -2.9 | .
CC1CC(=O)C2=C(C1)OC(N)=C(C#N)C2c1coc2ccccc2c1=O (stereo not drawn) | -2.1 | 0.0 | 16.5 | 26.3* | 9.4
Cc1noc(C)c1S(=O)(=O)N1CCCC(C(=O)NCc2ccccc2Cl)C1 (stereo not drawn) | 1.2 | 3.7 | 5.2 | 27.2* | 0.4
COC(=O)c1cc(-c2ccc(Oc3ccccc3)cc2)c(=O)n2c1CCC2 | 3.3 | -0.8 | -0.3 | 1.0 | .
Nc1nc(N)c2cc(Sc3ccc(Cl)cc3)ccc2n1 | -2.5 | 0.3 | -0.6 | -17.9 | .
Cc1ccccc1NC(=O)C1CCCN1S(=O)(=O)c1cccnc1 (stereo not drawn) | 3.6 | 2.2 | 1.2 | -0.3 | .
COc1ccc(CCNC(=O)c2ccc(NC(=O)CC3SC(N4CCCC4)=NC3=O)cc2)cc1 (stereo not drawn) | 1.2 | -2.6 | 4.7 | 3.9 | .
COC(=O)C1=NNC2C(=O)N(c3ccc(C)cc3)C(=O)C12 (stereo not drawn) | -1.6 | -1.5 | 2.2 | 12.1 | .
Cc1ccc2c(c1)C1CS(=O)(=O)N(Cc3ccccc3)CN1C2 (stereo not drawn) | 3.2 | -5.2 | -5.0 | 9.5 | .
O=C1Nc2c(Cl)cc(Cl)cc2C1=O | -4.5 | -1.5 | -4.5 | 49.2* | 54.4*
SMILES | LEDGF integ inh | MBD2 inh | UHRF1 MBD2 ctr | TDP2 inh | TDP2 inh conf
COc1ccc(C(=O)Nc2nc3c(s2)Cc2cc(OC)ccc2-3)cc1 | 5.4 | -4.0 | -7.8 | 31.8* | 37.6*
COC(=O)CCCC1=CC2=C(c3ccccc3)C(=O)C(C)(OC(=O)C3CCCC3)C(=O)C2=CN1CC(C)C (stereo not drawn) | 6.6 | -0.2 | 4.0 | 24.9* | 14.1
COc1ccc(OC)c(S(=O)(=O)NCC2CCN(C(=O)C(=O)c3cccs3)CC2)c1 | -3.9 | 3.0 | 2.9 | -1.5 | .
C[C@H](O)[C@@H]1CN2CCc3c([nH]c4c(-c5ccc6c(c5)OCO6)cccc34)[C@@H]2C[C@@H]1N(C)C(=O)c1ccco1 | 3.1 | 5.3 | 0.1 | 6.3 | .
O=C(NCCCN1CCOCC1)c1ccc2c(c1)N(Cc1ccc(Cl)cc1)C(=O)c1ccccc1S2=O (stereo not drawn) | 0.0 | -2.2 | -2.4 | 52.7* | 0.1
CN(C)C(CNC(=O)c1ccc(NS(=O)(=O)c2ccc(F)cc2)cc1)c1ccco1 (stereo not drawn) | 1.7 | -5.7 | -1.5 | 27.2* | 5.0
Cc1[nH]n(-c2ccccc2)c(=O)c1S(=O)(=O)c1ccccc1 | -0.8 | -5.4 | -3.4 | 49.1* | 18.4
CCOc1ccc2[nH]c3nc(SCC(=O)OC(C)C)nnc3c2c1 | 0.5 | -4.9 | 1.1 | 24.9* | 3.7
O=C(Cc1ccccc1)NN1C(=O)/C(=C/c2ccc(C(=O)O)cc2)SC1=S | 0.4 | -0.5 | -1.0 | 26.2* | 5.3
COC(=O)C1=C(C)N(Cc2ccccc2C(F)(F)F)C(=NCc2ccc3c(c2)OCO3)NC1CCc1ccccc1 (stereo not drawn) | -3.0 | 2.7 | -0.3 | 0.8 | .
Cc1[nH]n(-c2ccccc2)c(=O)c1/C=N/N(c1ccccc1)c1ccccc1 | 5.0 | -5.2 | 2.6 | 39.5* | -2.8
O=C(NC1CCCCN(Cc2cccc(Cl)c2)C1=O)c1c(F)cccc1F (stereo not drawn) | -4.5 | -0.3 | -4.6 | -2.3 | .
COc1cc2c(cc1OC)[C@H](Cc1ccc(O)cc1)NCC2 | 2.1 | 1.4 | 1.3 | -7.2 | .
CCOC(=O)CC[C@@H]1CC[C@]2(CCCN(C(=O)C3CCCCC3)C2)O1 | -3.6 | 7.0 | 0.2 | 7.1 | .
CN1C2CCC1CC(N(CCc1ccccc1)C(=O)c1ccc(Cl)cc1)C2 (stereo not drawn) | -6.8 | 4.1 | 0.2 | 27.6* | 6.6
CCCC(C(=O)NCC1CCCO1)N(C(=O)CNS(=O)(=O)c1ccccc1)c1ccc(F)cc1 (stereo not drawn) | -2.7 | 0.0 | -1.8 | 9.6 | .
CCOC(=O)C(=O)N/N=C/c1cccc(Br)c1 | 1.9 | 1.8 | -1.2 | 24.7* | -4.4
O=C(COC(=O)c1ccc([N+](=O)[O-])s1)NCc1ccc(F)cc1 | 7.4 | 1.7 | 14.4 | 59.4* | 23.2
O=C1C(Cl)=C(NCc2ccco2)C(=O)c2ccccc21 | 10.1 | -22.2 | -14.8 | 34.6* | 24.0
Cc1cc(C)c(S(=O)(=O)N2CCN(C(=O)c3ccc4c(c3)OCO4)CC2)c(C)c1 | 1.8 | 2.3 | -0.6 | 28.7* | -4.7
